# Measurements from different studies.
# Lines come from different studies, so protocols differ.
# Target: Ephrin type-B receptor 2 (EPHB2, Homo sapiens, UniProt P29323)
# One construct used (P29323 19-1055): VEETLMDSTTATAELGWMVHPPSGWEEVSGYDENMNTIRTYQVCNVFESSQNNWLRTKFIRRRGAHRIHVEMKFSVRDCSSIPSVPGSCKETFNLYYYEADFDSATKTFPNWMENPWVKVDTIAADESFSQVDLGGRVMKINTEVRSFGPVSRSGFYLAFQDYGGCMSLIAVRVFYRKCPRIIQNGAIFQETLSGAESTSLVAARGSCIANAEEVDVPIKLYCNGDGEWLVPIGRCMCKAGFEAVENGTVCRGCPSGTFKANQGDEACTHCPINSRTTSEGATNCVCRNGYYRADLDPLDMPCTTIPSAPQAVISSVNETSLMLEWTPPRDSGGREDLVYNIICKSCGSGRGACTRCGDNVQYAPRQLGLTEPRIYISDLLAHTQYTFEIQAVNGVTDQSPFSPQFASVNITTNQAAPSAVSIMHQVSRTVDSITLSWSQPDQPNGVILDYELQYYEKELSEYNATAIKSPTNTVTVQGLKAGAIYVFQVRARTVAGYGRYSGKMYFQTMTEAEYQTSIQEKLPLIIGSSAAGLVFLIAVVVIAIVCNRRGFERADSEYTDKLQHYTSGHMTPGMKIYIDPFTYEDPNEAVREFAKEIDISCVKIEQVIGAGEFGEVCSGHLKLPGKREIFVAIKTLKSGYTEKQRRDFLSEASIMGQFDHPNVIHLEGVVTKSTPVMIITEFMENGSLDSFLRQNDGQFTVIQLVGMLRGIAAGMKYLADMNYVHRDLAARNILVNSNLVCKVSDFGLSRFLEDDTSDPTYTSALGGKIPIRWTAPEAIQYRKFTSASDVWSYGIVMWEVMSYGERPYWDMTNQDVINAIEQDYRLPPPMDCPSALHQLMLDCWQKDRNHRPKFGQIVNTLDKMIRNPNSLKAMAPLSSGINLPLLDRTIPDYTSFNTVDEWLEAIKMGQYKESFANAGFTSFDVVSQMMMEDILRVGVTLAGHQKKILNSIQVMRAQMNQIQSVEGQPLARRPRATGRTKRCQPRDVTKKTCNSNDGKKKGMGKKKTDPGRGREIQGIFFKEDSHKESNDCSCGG
SMILES,read-out,technique,tested at,remaining binding [%]
Cc1cnc(Nc2ccc(C(=O)N3CCC(N4CCCC4)CC3)cc2)nc1-c1cc2ccccc2s1,binding,competition with immobilised ligand,1 µM,65
CN(C)c1nccc(-c2cnn3ncccc23)n1,binding,,1 µM,71
O=C(O)[C@H]1[C@H](Cn2nnc3ccccc3c2=O)CC[C@@H]1C(=O)c1ccc(OCCC2CCOCC2)cc1,cell-free assay,competition with immobilised ligand,1 µM,100
CN(C)c1ncc(F)c(-c2cnn3ncccc23)n1,binding,,1 µM,100
CS(=O)(=O)NCC[C@H](NC(=O)c1cncc2c1cnn2-c1ccc(F)cc1)c1ccnc(S(C)(=O)=O)c1,cell-free assay,competition with immobilised ligand,1 µM,92
FC(F)(F)Oc1cccc(-c2cnc3ccc(-c4ccncc4)nn23)c1,cell-free assay,competition with immobilised ligand,5 µM,96
CNC(=O)[C@@H]1CC[C@@H](n2c(-c3ccc4cnccc4c3)nc3ccc(C(=O)NCc4cccc(C(N)=O)c4)cc32)C1,binding,competition with immobilised ligand,1 µM,96
O=C(NCCCN1CCOCC1)c1ccc(Nc2nccc(-c3cc4ccccc4s3)n2)cc1,binding,competition with immobilised ligand,1 µM,98
COc1cnc(Nc2cccc(S(N)(=O)=O)c2)nc1N1CCN(c2ccccc2)C(=O)C1,binding,competition with immobilised ligand,1 µM,99
CCN1CCN(Cc2ccc(C(=O)Nc3ccc(C)c(Oc4ccc5c(c4)CC(=O)N5)c3)cc2C(F)(F)F)CC1,binding,competition with immobilised ligand,1 µM,100
COc1ncc2cc3ccccc3nc2c1C#N,cell-free assay,competition with immobilised ligand,5 µM,99
N[C@@H]1CCN(c2nccc(-c3cnn4ncccc34)n2)C1,binding,,1 µM,100
Cn1cc(Cl)c2c(Oc3c(F)cc(Nc4cc(Cl)nc(N)n4)cc3F)ccnc21,cell-free assay,competition with immobilised ligand,0.1 µM,100
C[C@@H]1CCN(c2nccc(-c3cnn4ncccc34)n2)C1,binding,,1 µM,100
CO[C@H]1CC[C@H](CNc2ccc(S(=O)(=O)NC(=O)c3ccc(N4CCN(CC5=C(c6ccc(Cl)cc6)CC(C)(C)CC5)CC4)cc3Oc3cnc4[nH]ccc4c3)cc2[N+](=O)[O-])CC1,cell-free assay,competition with immobilised ligand,1 µM,75
CN(C)c1nccc(-c2cnc3ncccn23)n1,binding,,1 µM,92
Cc1nccc(COC(=O)N2C[C@@H]3[C@@H](CNC(=O)c4ccc5[nH]nnc5c4)[C@@H]3C2)n1,cell-free assay,competition with immobilised ligand,1 µM,100
O=C(NCC1CCOCC1)c1n[nH]cc1NC(=O)c1c(F)cccc1F,binding,competition with immobilised ligand,1 µM,98
